According to ChEMBL document CHEMBL1126119, “3',3'-Difluoro-3'-deoxythymidine: comparison of anti-HIV activity to 3'-fluoro-3'-deoxythymidine” (J Med Chem, 1992):

Experiments:
[1] = molecular target: Human immunodeficiency virus type 1 reverse transcriptase (Human immunodeficiency virus 1, UniProt Q72547); test: Concentration required to inhibit HIV reverse transcriptase
[2] = test system: MT4; test: Concentration required to affect a 50% reduction in the cytopathic effect of HIV for MT-4 cells; format: functional; details: Homo sapiens, read-out: ED50 (the source's name)
Procedure, shortened: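 HIV-infected MT4 cell cultures were used. ED50 is the dose that gives a 50% reduction in the HIV-induced cytopathic effect.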

[3] = test system: MT4; test: Concentration required to reduce the number of viable cells in the untreated MT-4 cell culture; format: functional; details: Homo sapiens, read-out: CD50 (the source's name)
Procedure, shortened: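 Uninfected, untreated MT4 cell cultures were used. CD50 is the cytotoxic dose that reduces the number of viable cells by 50%.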

Row | Compound | IC50 [1] | EC50 [2] | CC50 [3]
1 | Cc1cn([C@H]2CC[C@@H](CO)O2)c(=O)[nH]c1=O | < 50 nM | 6 µM | > 625 µM
2 | Cc1cn([C@H]2CC(F)(F)[C@@H](CO)O2)c(=O)[nH]c1=O | 8800 nM | 38.6 µM | 48.4 µM
3 | Cc1cn([C@H]2C[C@H](N=[N+]=[N-])[C@@H](CO)O2)c(=O)[nH]c1=O [ZIDOVUDINE] | 40 nM | 0.004 µM | 20 µM
4 | Cc1cn([C@H]2C[C@H](F)[C@@H](CO)O2)c(=O)[nH]c1=O [ALOVUDINE] | < 50 nM | 0.001 µM | 0.197 µM
